Laboratory results from ChEMBL document CHEMBL4145529, “Design, synthesis and biological evaluation of hybrid nitroxide-based non-steroidal anti-inflammatory drugs” (Eur J Med Chem, 2018).

Tests used:
[1] = molecular target: T1, Prostaglandin G/H synthase 2 (Homo sapiens) (UniProt P35354); assay: Inhibition of COX2-induced PGE2 production in human A549 cells assessed as PGE2 level at 30 uM by ELISA (reference value: 57 +/- 4 pg/ml); type: cell-based
T1 sequence (whole entry): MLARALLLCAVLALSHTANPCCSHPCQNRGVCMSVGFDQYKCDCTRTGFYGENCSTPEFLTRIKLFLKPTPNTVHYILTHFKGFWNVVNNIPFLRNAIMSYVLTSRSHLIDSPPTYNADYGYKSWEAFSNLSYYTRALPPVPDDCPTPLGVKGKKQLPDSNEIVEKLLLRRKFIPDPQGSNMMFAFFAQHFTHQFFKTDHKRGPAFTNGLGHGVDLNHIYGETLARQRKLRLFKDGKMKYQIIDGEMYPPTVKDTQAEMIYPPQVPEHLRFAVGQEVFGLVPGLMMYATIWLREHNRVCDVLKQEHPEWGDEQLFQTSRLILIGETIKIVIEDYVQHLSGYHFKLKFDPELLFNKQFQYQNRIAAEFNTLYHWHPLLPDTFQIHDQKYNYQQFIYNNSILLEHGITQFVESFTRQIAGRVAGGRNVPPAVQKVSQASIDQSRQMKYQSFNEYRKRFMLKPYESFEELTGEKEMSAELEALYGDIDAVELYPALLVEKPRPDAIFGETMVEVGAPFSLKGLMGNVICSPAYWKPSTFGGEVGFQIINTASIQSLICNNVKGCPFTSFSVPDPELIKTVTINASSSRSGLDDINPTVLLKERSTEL
Procedure, shortened: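 A549 NSCLC cells treated with compounds at 30 μM; prostaglandin E2 released via COX quantified by ELISA, reported as pg/mL; mean ± S.D. of 3 determinations each repeated in duplicate; Student's t-test for significance.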

[2] = molecular target: T1, Prostaglandin G/H synthase 2 (Homo sapiens); assay: Inhibition of COX2-induced PGE2 production in human A549 cells assessed as PGE2 level at 4 uM by ELISA (reference value: 126 +/- 17 pg/ml); type: cell-based
Procedure, shortened: (§1)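 COX-derived PGE2 released by A549 cells, measured by ELISA in pg/mL. Test concentrations 4 or 90 μM; combination wells got aspirin + Tempol at 90 μM each. Mean ± S.D. of 3 determinations, each in duplicate; Student's t-test.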

661W [3] = assay: Antioxidant activity in mouse 661W cells assessed as inhibition of antimycin-induced mitochondrial ROS production at 100 uM by fluorescence assay relative to control; type: functional
661W [4] = assay: Antioxidant activity in mouse 661W cells assessed as inhibition of antimycin-induced mitochondrial ROS production at 10 uM by fluorescence assay relative to control; type: functional
661W [5] = assay: Antioxidant activity in mouse 661W cells assessed as inhibition of antimycin-induced mitochondrial ROS production at 50 uM by fluorescence assay relative to control; type: functional
NCI-H1299 [6] = assay: Growth inhibition of human NCI-H1299 cells assessed as cell growth at 900 uM in presence of tempol by MTT assay relative to control; type: functional; settings: read-out: Activity
Procedure, shortened: (§2)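 NCI-H1299 human NSCLC cells; proliferation measured by MTT assay with compounds at 90 or 900 μM, tested alone or as aspirin plus Tempol combination; growth expressed as % of control; mean ± S.D. of 3 experiments each in duplicate; significance by Student's t-test.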

NCI-H1299 [7] = assay: Growth inhibition of human NCI-H1299 cells assessed as cell growth at 90 uM in presence of tempol by MTT assay relative to control; type: functional; settings: read-out: Activity; procedure, shortened: as §2
NCI-H1299 [8] = assay: Growth inhibition of human NCI-H1299 cells assessed as cell growth at 90 uM by MTT assay relative to control; type: functional; settings: read-out: Activity
Procedure, shortened: (§3)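 NCI-H1299 cell growth by MTT assay, tested at 18–900 μM; combination wells got aspirin + Tempol at equal concentration. Given as % growth. Mean ± S.D. of 3 experiments, each run in duplicate; Student's t-test.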

[9] = molecular target: T1, Prostaglandin G/H synthase 2 (Homo sapiens); assay: Inhibition of COX2-induced PGE2 production in human A549 cells assessed as PGE2 level at 90 uM by ELISA; type: cell-based; procedure, shortened: as §1
NCI-H1299 [10] = assay: Growth inhibition of human NCI-H1299 cells assessed as cell growth at 900 uM by MTT assay relative to control; type: functional; settings: read-out: Activity; procedure, shortened: as §3
NCI-H1299 [11] = assay: Growth inhibition of human NCI-H1299 cells assessed as cell growth at 900 uM in presence of aspirin by MTT assay relative to control; type: functional; settings: read-out: Activity; procedure, shortened: as §3
[12] = molecular target: T1, Prostaglandin G/H synthase 2 (Homo sapiens); assay: Inhibition of COX2-induced PGE2 production in human A549 cells assessed as PGE2 level at 90 uM in presence of aspirin by ELISA (reference value: 126 +/- 17 pg/ml); type: cell-based; procedure, shortened: as §1
NCI-H1299 [13] = assay: Growth inhibition of human NCI-H1299 cells assessed as cell growth at 90 uM in presence of aspirin by MTT assay relative to control; type: functional; settings: read-out: Activity; procedure, shortened: as §3
A549 [14] = assay: Anti-oxidant activity in human A549 cells assessed as inhibition of H2O2-induced ROS production by measuring ROS level at 100 uM by DCFH-DA staining based fluorescence assay (reference value: 194 +/- 13%); type: functional; design: scale not given: the % may be the effect or the level left
A549 [15] = assay: Effect on basal ROS level in human A549 cells at 100 uM by DCFH-DA staining based fluorescence assay (reference value: 100 +/- 5%); type: cell-based; settings: a549, 100 µM

CC(=O)Oc1cc2c(cc1C(=O)O)C(C)(C)N([O])C2(C)C
Activity [1]: 52 pg/mL

CC(=O)Oc1ccccc1C(=O)NC1CC(C)(C)N([O])C(C)(C)C1
Activity [2]: 99 pg/mL
Activity [1]: 54 pg/mL

CC(=O)Oc1ccccc1C(=O)Nc1ccc2c(c1)C(C)(C)N([O])C2(C)C
Activity [1]: 45 pg/mL

CC(=O)Oc1ccccc1C(=O)OC1CC(C)(C)N([O])C(C)(C)C1
Activity [2]: 87 pg/mL
Activity [1]: 31 pg/mL

CC1(C)CC(C(=O)Oc2ccccc2C(=O)O)C(C)(C)N1[O] (configuration not stated)
Activity [1]: 34 pg/mL

CC1(C)CC(C(=O)Oc2ccccc2C(=O)OCc2ccccc2)CC(C)(C)N1[O]
Activity [1]: 23 pg/mL

CC1(C)c2cc(O)c(C(=O)O)cc2C(C)(C)N1[O]
Activity [1]: 50 pg/mL

COc1ccc2c(c1)c(CC(=O)Nc1ccc3c(c1)C(C)(C)N([O])C3(C)C)c(C)n2C(=O)c1ccc(Cl)cc1
inhibition (661W [3]): 88.4%
inhibition (661W [4]): 97.6%
inhibition (661W [5]): 82.3%
Activity [1]: 58 pg/mL

CC(=O)Oc1ccccc1C(=O)O [ASPIRIN]
growth at 900 µM (NCI-H1299 [6]): 53%
growth at 90 µM (NCI-H1299 [7]): 102%
growth at 90 µM (NCI-H1299 [8]): 103%
Activity [9]: 79 pg/mL
growth at 900 µM (NCI-H1299 [10]): 49%

CC1=C[C@H](O)CC(C)(C)[C@H]1/C=C/C(C)=C/C=C/C(C)=C/C=C/C=C(C)/C=C/C=C(C)/C=C/C1=C(C)C[C@@H](O)CC1(C)C [LUTEIN]
inhibition at 10 µM (661W [4]): 89.7%

CC1(C)CC(O)CC(C)(C)N1[O] [TEMPOL]
growth at 900 µM (NCI-H1299 [11]): 53%
Activity [12]: 75 pg/mL
growth at 90 µM (NCI-H1299 [8]): 100%
growth at 90 µM (NCI-H1299 [13]): 102%
Activity (A549 [14]): 155%
Activity [9]: 105 pg/mL
Activity (A549 [15]): 103%
growth at 900 µM (NCI-H1299 [10]): 98%
